In ChEMBL document CHEMBL5252608, “Eremoxylarins D-J, Antibacterial Eremophilane Sesquiterpenes Discovered from an Endolichenic Strain of Xylaria hypoxylon” (J Nat Prod, 2023):
Activity calls are given as the source filed them. The calls are words filed in the database; no cut-off is given here.

Tests used:
Human coronavirus 229E [1] = experiment: Antiviral activity against HCoV-229E harboring luciferase reporter gene infected in human Huh-7 cells assessed as reduction in viral replication upto 50 uM pre-incubated for 1 hrs followed by replacement with fresh media for 6 hrs by renilla luciferase based luminometer analysis; assay type: functional, organism-based; conditions: time 7.0 hrs
How it was run: (§1)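 Huh-7 or Huh-7/TMPRSS2 cells in DMEM GlutaMAX-I with 10% FBS. Inoculated with luciferase-reporter HCoV-229E at MOI 0.5 for 1 h at 37 °C with compound at increasing concentrations (highest 50 μM). Virus then replaced by compound-containing medium for 6 h. Lysed for Renilla luciferase luminescence, normalised to DMSO control. Triplicate measures, 3 independent experiments, mean ± SEM.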

Human coronavirus 229E [2] = experiment: Antiviral activity against HCoV-229E harboring luciferase reporter gene infected in human Huh-7 cells expressing TMPRSS2 assessed as reduction in viral replication upto 50 uM pre-incubated for 1 hrs followed by replacement with fresh media for 6 hrs by renilla luciferase based luminometer analysis; assay type: functional, organism-based; conditions: time 7.0 hrs; how it was run: as §1
[3] = Selectivity index, ratio of CC50 for human Huh-7 cells to IC50 for antiviral activity against HCoV-229E harboring luciferase reporter gene infected in human Huh-7 cells; assay type: toxicity, cell-based; conditions: read-out: Ratio CC50/IC50
How it was run: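 Huh-7 cells (6×10^4/well) seeded and held 16 h at 37 °C, 5% CO₂, then treated 24 h with increasing compound concentrations. MTS viability read as formazan absorbance at 490 nm; CC50 derived, 3 experiments. Ratio taken against IC50 from the luciferase-reporter HCoV-229E infection assay in Huh-7 cells (MOI 0.5, 1 h plus 6 h).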

Human coronavirus 229E [4] = experiment: Antiviral activity against HCoV-229E harboring luciferase reporter gene infected in human Huh-7 cells assessed as reduction in viral replication pre-incubated for 1 hrs followed by replacement with fresh media for 6 hrs by renilla luciferase based luminometer analysis; assay type: functional, organism-based; how it was run: as §1
Human coronavirus 229E [5] = experiment: Antiviral activity against HCoV-229E harboring luciferase reporter gene infected in human Huh-7 cells expressing TMPRSS2 assessed as reduction in viral replication pre-incubated for 1 hrs followed by replacement with fresh media for 6 hrs by renilla luciferase based luminometer analysis; assay type: functional, organism-based; conditions: time 7.0 hrs; how it was run: as §1

Row | SMILES | Activity (Human coronavirus 229E [1]) | Activity (Human coronavirus 229E [2]) | selectivity ratio [3] | IC50 (Human coronavirus 229E [4]) | Activity (Human coronavirus 229E [4]; time 7.0 hrs) | Activity (Human coronavirus 229E [5])
1 | C=C(C=O)[C@H]1CC=C2[C@H](OC(=O)/C(C)=C/C=C/CCCCC)CC[C@H](C(=O)O)[C@@]2(C)C1 | inactive | inactive |  |  |  | 
2 | C=C(C=O)[C@H]1CC=C2[C@H](OC(=O)/C(C)=C/CCCCCCC)CC[C@H](C(=O)O)[C@@]2(C)C1 |  |  | 2.57 | 18.1 µM | Active | Active
